Laboratory results: ChEMBL document CHEMBL1155246, “Synthesis, antioxidant properties and radioprotective effects of new benzothiazoles and thiadiazoles” (Bioorg Med Chem, 2009)
pIC50: −log10 of the molar value.

Tests used:
[1] = tested on: Radical scavenging activity; assay: Antioxidant activity assessed as DPPH free radical scavenging activity by UV spectroscopic method; assay type: functional
[2] = Antioxidant activity assessed as ABTS free radical scavenging activity by radical cation discoloration assay; assay type: functional; conditions: for pIC50: read-out: IC50
In short: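 ABTS radical cation made by mixing aqueous 7.0 mM ABTS with potassium persulfate to 3.5 mM final and holding overnight in the dark. It was diluted with ethanol to an initial A734 of 0.70 at 30 °C. Test compound was added at several concentrations. Absorbance at 734 nm was read at 0, 0.5 and 1 min, then every 5 min to steady state. IC50 was taken as the concentration giving 50% reduction of the radical cation.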

Mus musculus [3] = assay: Radioprotective activity against gamma radiation-induced toxicity in Swiss CD1 mouse assessed as survival at 368 mg/kg, ip administered 90 mins before 10.2 Gy irradiation measured after 30 days; assay type: functional; conditions: Swiss CD1, light or radiation study, route intraperitoneal
In short: (§1)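 Male six-week-old Swiss CD1 mice, 10 per group; compound in Mygliol 812 given ip (20 ml/kg) at maximum tolerated dose (1/2 LD50tox/48H) 90 min before 60Co gamma irradiation (300 mGy/min) at 8.2 Gy (LD99.9/30days) or 10.2 Gy; survival percentage at day 30.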

[4] = Acute toxicity in Swiss CD1 mouse assessed as lethality after 48 hrs; assay type: organism-based; conditions: in vivo
In short: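 Male six-week-old Swiss CD1 mice; compound given intraperitoneally at different concentrations; deaths counted at 48 h to derive LD50tox/48H, the concentration killing 50% of animals.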

Mus musculus [5] = assay: Radioprotective activity against gamma radiation-induced toxicity in Swiss CD1 mouse assessed as survival at 368 mg/kg, ip administered 90 mins before 8.2 Gy irradiation measured after 30 days; assay type: functional; conditions: Swiss CD1, light or radiation study, route intraperitoneal; in short: as §1
Mus musculus [6] = assay: Radioprotective activity against gamma radiation-induced toxicity in Swiss CD1 mouse assessed as survival at 340 mg/kg, ip administered 90 mins before 8.2 Gy irradiation measured after 30 days; assay type: functional; conditions: Swiss CD1, light or radiation study, route intraperitoneal; in short: as §1
Mus musculus [7] = assay: Radioprotective activity against gamma radiation-induced toxicity in Swiss CD1 mouse assessed as survival at 340 mg/kg, ip administered 90 mins before 10.2 Gy irradiation measured after 30 days; assay type: functional; conditions: Swiss CD1, light or radiation study, route intraperitoneal; in short: as §1
Mus musculus [8] = assay: Radioprotective activity against gamma radiation-induced toxicity in Swiss CD1 mouse assessed as survival at 308 mg/kg, ip administered 90 mins before 8.2 Gy irradiation measured after 30 days; assay type: functional; conditions: Swiss CD1, light or radiation study, route intraperitoneal; in short: as §1
Mus musculus [9] = assay: Radioprotective activity against gamma radiation-induced toxicity in Swiss CD1 mouse assessed as survival at 308 mg/kg, ip administered 90 mins before 10.2 Gy irradiation measured after 30 days; assay type: functional; conditions: Swiss CD1, light or radiation study, route intraperitoneal; in short: as §1
Mus musculus [10] = assay: Radioprotective activity against gamma radiation-induced toxicity in B6D2F1 mouse assessed as survival at 260 mg/kg, ip administered 15 mins before 8.8 Gy irradiation measured after 30 days; assay type: functional; conditions: B6D2F1, light or radiation study, route intraperitoneal
Mus musculus [11] = assay: Radioprotective activity against gamma radiation-induced toxicity in Swiss CD1 mouse assessed as survival at 260 mg/kg, ip administered 90 mins before 8.2 Gy irradiation measured after 30 days; assay type: functional; conditions: Swiss CD1, light or radiation study, route intraperitoneal; in short: as §1
Mus musculus [12] = assay: Radioprotective activity against gamma radiation-induced toxicity in B6D2F1 mouse assessed as survival at 260 mg/kg, ip administered 15 mins before 10.8 Gy irradiation measured after 30 days; assay type: functional; conditions: B6D2F1, light or radiation study, route intraperitoneal
Mus musculus [13] = assay: Radioprotective activity against gamma radiation-induced toxicity in Swiss CD1 mouse assessed as survival at 260 mg/kg, ip administered 90 mins before 10.2 Gy irradiation measured after 30 days; assay type: functional; conditions: Swiss CD1, light or radiation study, route intraperitoneal; in short: as §1
Mus musculus [14] = assay: Radioprotective activity against gamma radiation-induced toxicity in Swiss CD1 mouse assessed as survival at 349 mg/kg, ip administered 90 mins before 10.2 Gy irradiation measured after 30 days; assay type: functional; conditions: Swiss CD1, light or radiation study, route intraperitoneal; in short: as §1
Mus musculus [15] = assay: Radioprotective activity against gamma radiation-induced toxicity in Swiss CD1 mouse assessed as survival at 349 mg/kg, ip administered 90 mins before 8.2 Gy irradiation measured after 30 days; assay type: functional; conditions: Swiss CD1, light or radiation study, route intraperitoneal; in short: as §1
Mus musculus [16] = assay: Radioprotective activity against gamma radiation-induced toxicity in Swiss CD1 mouse assessed as survival at 480 mg/kg, ip administered 90 mins before 10.2 Gy irradiation measured after 30 days; assay type: functional; conditions: Swiss CD1, light or radiation study, route intraperitoneal; in short: as §1
Mus musculus [17] = assay: Radioprotective activity against gamma radiation-induced toxicity in B6D2F1 mouse assessed as survival at 480 mg/kg, ip administered 15 mins before 8.8 Gy irradiation measured after 30 days; assay type: functional; conditions: B6D2F1, light or radiation study, route intraperitoneal
Mus musculus [18] = assay: Radioprotective activity against gamma radiation-induced toxicity in Swiss CD1 mouse assessed as survival at 480 mg/kg, ip administered 90 mins before 8.2 Gy irradiation measured after 30 days; assay type: functional; conditions: Swiss CD1, light or radiation study, route intraperitoneal; in short: as §1
Mus musculus [19] = assay: Radioprotective activity against gamma radiation-induced toxicity in B6D2F1 mouse assessed as survival at 240 mg/kg, ip administered 15 mins before 8.8 Gy irradiation measured after 30 days; assay type: functional; conditions: B6D2F1, light or radiation study, route intraperitoneal
Mus musculus [20] = assay: Radioprotective activity against gamma radiation-induced toxicity in Swiss CD1 mouse assessed as survival at 400 mg/kg, ip administered 90 mins before 8.2 Gy irradiation measured after 30 days; assay type: functional; conditions: Swiss CD1, light or radiation study, route intraperitoneal; in short: as §1
Mus musculus [21] = assay: Radioprotective activity against gamma radiation-induced toxicity in Swiss CD1 mouse assessed as survival at 400 mg/kg, ip administered 90 mins before 10.2 Gy irradiation measured after 30 days; assay type: functional; conditions: Swiss CD1, light or radiation study, route intraperitoneal; in short: as §1
Mus musculus [22] = assay: Radioprotective activity against gamma radiation-induced toxicity in B6D2F1 mouse assessed as survival at 400 mg/kg, ip administered 15 mins before 10.8 Gy irradiation measured after 30 days; assay type: functional; conditions: B6D2F1, light or radiation study, route intraperitoneal
Mus musculus [23] = assay: Radioprotective activity against gamma radiation-induced toxicity in B6D2F1 mouse assessed as survival at 400 mg/kg, ip administered 15 mins before 8.8 Gy irradiation measured after 30 days; assay type: functional; conditions: B6D2F1, light or radiation study, route intraperitoneal

N=c1sc2ccccc2n1CCO
pIC50 [1]: < 2.40

CCSc1nn(CCSS(=O)(=O)O)c(=N)s1
pIC50 [2]: 5.08

CCOc1ccc2nc(N)sc2c1
pIC50 [1]: < 2.40

Cc1ccc2c(c1)sc(=N)n2CCO
pIC50 [1]: < 2.40

CCOc1ccc2c(c1)sc(=N)n2CCSS(=O)(=O)O
IC50 [2]: ND(Insoluble)

CCSc1nnc(NCCS)s1
pIC50 [1]: 3.96 | survival at 368 mg/kg (Mus musculus [3]): 0% | pIC50 [2]: 3.41 | LD50 at 48 h [4]: > 736 mg/kg | survival at 368 mg/kg (Mus musculus [5]): 0%

CCc1nnc(S)s1
survival at 340 mg/kg (Mus musculus [6]): 30% | pIC50 [1]: 4.08 | pIC50 [2]: 4.67 | LD50 at 48 h [4]: > 680 mg/kg | survival at 340 mg/kg (Mus musculus [7]): 0%

Cc1ccc2nc(NCCS)sc2c1
pIC50 [1]: 2.50 | pIC50 [2]: 2.39

SCCNc1nc2ccccc2s1
pIC50 [1]: 2.86 | survival at 308 mg/kg (Mus musculus [8]): 60% | survival at 308 mg/kg (Mus musculus [9]): 0% | pIC50 [2]: 2.82 | LD50 at 48 h [4]: > 616 mg/kg

CCc1nn(CCSS(=O)(=O)O)c(=N)s1
pIC50 [2]: 4.29

CCc1nn(CCO)c(=N)s1
pIC50 [1]: 2.62

CCSc1nn(CCO)c(=N)s1
pIC50 [1]: 2.46

CCc1nnc(N)s1
pIC50 [1]: < 2.40

CCOc1ccc2nc(S)sc2c1
pIC50 [1]: 4.34 | pIC50 [2]: 4.05

CCC(=O)Nc1nc2ccccc2s1
pIC50 [1]: < 2.40

Cc1ccc2nc(S)sc2c1
survival at 260 mg/kg (Mus musculus [10]): 100% | pIC50 [1]: 4.04 | pIC50 [2]: 4.12 | LD50 at 48 h [4]: > 520 mg/kg | survival at 260 mg/kg (Mus musculus [11]): 80% | survival at 260 mg/kg (Mus musculus [12]): 0% | survival at 260 mg/kg (Mus musculus [13]): 0%

CCSc1nnc(S)s1
survival at 349 mg/kg (Mus musculus [14]): 0% | pIC50 [1]: 4.28 | pIC50 [2]: 4.64 | LD50 at 48 h [4]: 698 mg/kg | survival at 349 mg/kg (Mus musculus [15]): 0%

N=c1sc2ccccc2n1CCSS(=O)(=O)O
IC50 [2]: ND(Insoluble)

CCc1nn(CCSP(=O)(O)O)c(=N)s1
pIC50 [2]: 4.04

CCOc1ccc2c(c1)sc(=N)n2CCO
pIC50 [1]: 2.85

CCSc1nnc(N)s1
pIC50 [1]: < 2.40

CCC(=O)Nc1nc2ccc(C)cc2s1
pIC50 [1]: < 2.40

CCSc1nnc(NC(=O)CC)s1
pIC50 [1]: < 2.40

Cc1ccc2c(c1)sc(=N)n2CCSS(=O)(=O)O
IC50 [2]: ND(Insoluble)

CCSc1nn(CCSP(=O)(O)O)c(=N)s1
pIC50 [2]: 4.11

CCOc1ccc2nc(NC(=O)CC)sc2c1
pIC50 [1]: < 2.40

CCC(=O)Nc1nnc(CC)s1
pIC50 [1]: < 2.40

Sc1nc2ccccc2s1 [2-MERCAPTOBENZOTHIAZOLE]
survival at 480 mg/kg (Mus musculus [16]): 0% | pIC50 [1]: 4.04 | survival at 480 mg/kg (Mus musculus [17]): 100% | pIC50 [2]: 4.10 | LD50 at 48 h [4]: > 960 mg/kg | survival at 480 mg/kg (Mus musculus [18]): 60% | survival at 240 mg/kg (Mus musculus [19]): 90%

NCCCNCCSP(=O)(O)O [AMIFOSTINE]
survival at 400 mg/kg (Mus musculus [20]): 50% | pIC50 [1]: 4.00 | survival at 400 mg/kg (Mus musculus [21]): 20% | LD50 at 48 h [4]: 800 mg/kg | survival at 400 mg/kg (Mus musculus [22]): 60% | survival at 400 mg/kg (Mus musculus [23]): 100%

O=C1O[C@H]([C@@H](O)CO)C(O)=C1O [ASCORBIC ACID]
pIC50 [1]: 4.70 | pIC50 [2]: 4.33

N[C@@H](CCC(=O)N[C@@H](CS)C(=O)NCC(=O)O)C(=O)O [GLUTATHIONE]
pIC50 [1]: 4.02

Cc1c(C)c2c(c(C)c1O)CCC(C)(C(=O)O)O2 (stereo not drawn) [TROLOX]
pIC50 [1]: 4.47
